Experimental data taken from paper PMC5598529 (Toxicology Reports, 2014).
Entries after “also recorded” stand apart in the source; their conditions may differ.

Columns and labels:
Assay type in all cases: cell-based, human
Caco-2 cell monolayer [1] = experiment: Phenol red diffusion; settings: 1-25 μM, day 10, vs control
How it was run: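 Monolayers were grown on collagen-coated Transwells (2.5 × 10^5 cells/well) for 4 days. Then 1, 5, 10 or 25 μM test compound or 0.1% DMSO was added to both compartments in 4% FBS medium, renewed every 2 days. At day 10, phenol red medium was placed apically and phenol red-free medium basolaterally. Apical-to-basolateral diffusion over 4 h was read at 560 nm and expressed as percent diffusion.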

[2] = system: Alkaline phosphatase activity in Caco-2 cells; experiment: Alkaline phosphatase assay for cell differentiation; settings: for ALP activity (J10), direction of effect: 1-25 μM, 10 days, vs control, p < 0.01; for ALP activity (J10), concentration given for the effect: day 10, p < 0.01
How it was run: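 Caco-2 seeded at 1.125 × 10^5 cells/well and treated next day with 1, 5, 10 or 25 μM of test compound, or 0.1% DMSO vehicle, for 10 days in 4% FBS medium, renewed every 48 h. Cells were scraped into cold 50 mM Tris pH 7.5 and needle-homogenised. Lysate ALP hydrolysed pNPP over 30 min at pH 10.4, 37 °C; p-nitrophenol read at 405 nm, per mg protein, as % of control.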

Caco-2 cells [3] = experiment: Lipid peroxidation measurement; settings: 48 h exposure; for Lipid peroxidation, concentration given for the effect: p < 0.01; for TBARS level with respect to control: 25 μM
How it was run: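 Cells were seeded at 1.25 × 10^5/well and exposed for 48 h to 25 or 100 μM test compound. Culture medium was mixed with HCl and TBA buffer, heated 10 min at 95 °C, ice-cooled and extracted with n-butanol. Absorbance was read at 532 nm. MDA equivalents were calculated from a TMOP calibration curve.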

Caco-2 cells [4] = experiment: MTT cell viability assay; settings: for concentration at which impact on viability appeared: appeared later (J7); for Cell viability (J10), concentration given for the effect: day 10, p < 0.05; for concentration at which toxicity was observed: 3 days-period of exposure
How it was run: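 Caco-2 (passage 25–39) were seeded at 5 × 10^4/well. After 20 h they received 0.1–100 μM test compound, alone or as an equimolar mixture, in 4% FBS medium, renewed every 48 h, for 3, 7 and 10 days. MTT (0.5 mg/ml in RPMI) was added for 4 h at 37 °C and stopped with SDS/NaOH. Absorbance was read at 570/690 nm as % of DMSO control; EC50 was taken from the dose–response curve. Three experiments, each in quadruplicate.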

Caco-2 cells [5] = experiment: Intracellular ROS; settings: 6 h exposure, p < 0.05; for H2O2 production, direction of effect: 25 or 100 μM, vs control
How it was run: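 Cells were plated at 5 × 10^4/well and grown 48 h in 10% FBS medium, then washed with PBS. They were exposed for 6 h at 37 °C to 25 or 100 μM test compound in HBSS containing 5 μM H2-DCFDA; controls had 0.025% DMSO. After PBS washes, fluorescence was read at ex 485/em 530 nm.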

[6] = system: catalase (CAT) activity in Caco-2 cells; experiment: Antioxidant enzyme assay: catalase; settings: 10 days, 1, 5, 10 and 25 μM, vs control
How it was run: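 Cells at 1.5 × 10^5/well were exposed next day to 1–25 μM test compound or vehicle, renewed every 48 h. At day 10 they were sonicated in 50 mM phosphate pH 7 with 1 mM EDTA. Catalase was measured in the 105,000 × g (1 h, 4 °C) supernatant as H2O2 decomposition followed at 240 nm for 30 s. Specific activity is given as % of control.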

[7] = system: phospho-Akt (Ser473) in Caco-2 cells; experiment: Western blot analysis of Akt; settings: 25 μM, compared to control
How it was run: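 Cells at 1.5 × 10^5/well were exposed 20 h after seeding to 25 μM of each test compound or the mixture for 10 days. Lysis was in RIPA with protease and phosphatase inhibitors. 25 μg protein was resolved by SDS-PAGE and blotted to nitrocellulose. Blots were probed overnight at 4 °C with anti-phospho-Akt Ser473 (1/2000) and anti-Akt1/2/3 (1/1000), then detected with 800 nm infrared-dye secondaries and quantified by relative fluorescence. Three independent experiments.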

Caco-2 cell monolayer [8] = experiment: Transepithelial electrical resistance; settings: for TEER (J10), direction of effect: 1-25 μM, 10 days, vs control; for TEER (J10), concentration given for the effect: day 10
How it was run: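 Caco-2 were grown on collagen-coated Transwells (2.5 × 10^5 cells/well) for 4 days. They were then exposed apically and basolaterally to 1, 5, 10 or 25 μM test compound or 0.1% DMSO, renewed every 2 days. Resistance was measured at days 0, 3, 7 and 10 and expressed in Ω cm2. Mean ± SEM of 3 independent experiments, each in triplicate.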

Caco-2 cells [9] = experiment: Detection of apoptosis and necrosis by Hoechst 33342 and PI staining; settings: 25 μM, 48 h; for Percent of necrosis in treated vs control cells: ratio of percentage of necrotic cells in treated versus untreated cells
How it was run: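 Cells were seeded at 1.25 × 10^5/well. After 20 h they received 25 μM test compound, alone or as an equimolar mixture, for 48 h. They were stained with Hoechst 33342 (5 μg/ml) plus PI (1 μg/ml) for 30 min at 37 °C in the dark, then washed. Normal, apoptotic and necrotic cells were counted in four random fields per well. Three independent experiments, each in triplicate.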

[10] = system: superoxide dismutase (SOD) activity in Caco-2 cells; experiment: Antioxidant enzyme assay: superoxide dismutase; settings: 10 days, 1, 5, 10 and 25 μM, vs control
How it was run: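 Supernatant at 105,000 × g from sonicated Caco-2 was used, after 10 days' exposure to 1–25 μM test compound or vehicle. Superoxide came from xanthine–xanthine oxidase, and inhibition of NBT reduction was followed kinetically at 560 nm for 5 min over several protein amounts. One unit inhibits formazan formation by 50%. Specific activity is given as % of control.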

Caco-2 cells [11] = experiment: Observation of morphologic changes; settings: 25 μM, 72 h, phase contrast microscopy
How it was run: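 Cells were seeded at 1.125 × 10^5/well and grown 20 h. They were then exposed to 25 μM test compound for 72 h and morphology was examined by phase-contrast microscopy.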

[12] = system: glutathione peroxidase (GPx) activity in Caco-2 cells; experiment: Antioxidant enzyme assay: glutathione peroxidase; settings: 10 days, 1, 5, 10 and 25 μM, vs control
How it was run: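 GPx activity was measured in Caco-2 exposed to 1–25 μM test compound or vehicle for 10 days. Cells were sonicated in 50 mM phosphate pH 7 with 1 mM EDTA and the 105,000 × g supernatant was used. The assay was coupled to glutathione reductase with H2O2 and NADPH, and NADPH loss was followed at 340 nm. Specific activity is given as % of control.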

| SMILES | Apparent permeability (J10) (phenol red diffusion), direction of effect (Caco-2 cell monolayer [1]) | ALP activity (J10), direction of effect [2] | ALP activity (J10), concentration given for the effect [2] | Lipid peroxidation, concentration given for the effect (Caco-2 cells [3]) | concentration at which impact on viability appeared (Caco-2 cells [4]) | Cell viability (J10), concentration given for the effect (Caco-2 cells [4]) | H2O2 production, concentration given for the effect (Caco-2 cells [5]) | CAT activity [6] | level of phospho-Akt (Ser473) [7] | TEER (J10), direction of effect (Caco-2 cell monolayer [8]) | TEER (J10), concentration given for the effect (Caco-2 cell monolayer [8]) | Percent of necrosis in treated vs control cells (Caco-2 cells [9]) | H2O2 production, direction of effect (Caco-2 cells [5]) | SOD activity [10] | morphological changes / cell density (Caco-2 cells [11]) | GPx activity [12] | TBARS level with respect to control (Caco-2 cells [3]) | concentration at which toxicity was observed (Caco-2 cells [4]) | further results |
| --- | --- | --- | --- | --- | --- | --- | --- | --- | --- | --- | --- | --- | --- | --- | --- | --- | --- | --- | --- |
| CC1(C)[C@H](C(=O)O[C@H](C#N)c2cccc(Oc3ccccc3)c2)[C@@H]1/C=C(\Cl)C(F)(F)F (racemic) [LCT, lambda-cyhalothrin] | decrease of membrane permeability | increased its activity | 1 µM | 100 µM | 1 µM | 1 µM | 100 µM | increase | greatest impact | significant increase | 25 µM |  |  |  |  |  |  |  |  |
| CC1(C)[C@H](C(=O)O[C@H](C#N)c2cccc(Oc3ccccc3)c2)[C@@H]1C=C(Br)Br [DTM, deltamethrin] | decrease of membrane permeability | increased its activity | 1 µM | 100 µM | 8 µM | 8 µM | 25 µM | increase |  | significant increase | 10 µM | 2.7 | strongest effect |  |  |  |  |  |  |
| COP(=S)(OC)Oc1ccc([N+](=O)[O-])c(C)c1 [FNT, fenitrothion] | increase of the apparent permeability | decreased ALP activity | 5 µM | 25 µM |  | 5 µM | 25 µM |  |  | net decrease | 10 µM | 4.4 | strongest effect | increase | reduction of cell density | increase | 167.66% | 1 µM |  |
| N#Cc1nn(-c2c(Cl)cc(C(F)(F)F)cc2Cl)c(N)c1[S+]([O-])C(F)(F)F (stereo not shown) [FPN, fipronil] |  | decreased ALP activity | 10 µM | 25 µM | 5 µM | 5 µM | 100 µM |  | reduced level; also recorded: greatest impact | failed to produce a clear and noticeable change |  | 3.2 | strongest effect |  | reduction of cell density | increase | 192.45% |  | apoptotic cells (Caco-2 cells [9]; vs control): huge increased; percentage of necrotic cells (Caco-2 cells [9]; vs control): increased to a lesser extent; EC50 (Caco-2 cells [4]; Caco-2 cells, 10 days exposure, 0.1-100 μM, mean ± SEM): 18.1 ± 0.5 µM |
| O=C(NC(=O)c1c(F)cccc1F)Nc1cc(Cl)c(F)c(Cl)c1F [TBZ, teflubenzuron] | increase of the apparent permeability | increased its activity | 5 µM | 25 µM |  | 5 µM | 100 µM | no change |  | net decrease | 5 µM | 3.8 |  | no change |  | no change |  | 5 µM |  |
